According to ChEMBL document CHEMBL1158343, “Synthesis, antimicrobial and antiviral evaluation of substituted imidazole derivatives” (Eur J Med Chem, 2009):
In brackets after ≈: the same amount, converted by molar mass.

What was measured:
[1] = tested on: Respiratory syncytial virus; experiment: Antiviral activity against RSV infected in human HeLa cells assessed as reduction in virus-induced cytopathogenicity after 3 days; type: functional, organism-based; conditions: 72 h
Sindbis virus = experiment: Antiviral activity against Sindbis virus infected in african green monkey Vero cells assessed as reduction in virus-induced cytopathogenicity after 3 days; type: functional, organism-based; conditions: 72 h
Candida albicans = experiment: Antimicrobial activity against Candida albicans after 48 hrs by tube dilution method; type: functional
Method in brief: (§1)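 Tube dilution in DMSO (stock 100 mg/ml) with serial dilutions; incubation 37 °C for 48 h for C. albicans (other organisms' times truncated in text). MIC read as lowest concentration inhibiting visible growth. Norfloxacin (bacteria) and fluconazole (fungi) as reference drugs.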

Coxsackievirus B4 [2] = experiment: Antiviral activity against Coxsackievirus B4 infected in human HeLa cells assessed as reduction in virus-induced cytopathogenicity after 3 days; type: functional, organism-based; conditions: Enterovirus B, 72 h
Staphylococcus aureus = experiment: Antimicrobial activity against Staphylococcus aureus after 24 hrs by tube dilution method; type: functional; method in brief: as §1
Coxsackievirus B4 [3] = experiment: Antiviral activity against Coxsackievirus B4 infected in african green monkey Vero cells assessed as reduction in virus-induced cytopathogenicity after 3 days; type: functional, organism-based; conditions: Enterovirus B, 72 h
Bacillus subtilis = experiment: Antimicrobial activity against Bacillus subtilis after 24 hrs by tube dilution method; type: functional; method in brief: as §1
Human alphaherpesvirus 1 [4] = experiment: Antiviral activity against HSV1 KOS infected in human HEL cells assessed as reduction in virus-induced cytopathogenicity after 3 days; type: functional, organism-based; conditions: Human alphaherpesvirus 1, KOS, 72 h
Human alphaherpesvirus 2 = experiment: Antiviral activity against HSV2 G infected in human HEL cells assessed as reduction in virus-induced cytopathogenicity after 3 days; type: functional, organism-based; conditions: Human alphaherpesvirus 2, strain G, 72 h
Human alphaherpesvirus 1 [5] = experiment: Antiviral activity against thymidine kinase-deficient acyclovir-resistant HSV1 KOS infected in human HEL cells assessed as reduction in virus-induced cytopathogenicity after 3 days; type: functional, organism-based; conditions: Human alphaherpesvirus 1, KOS, 72 h
Punta Toro virus = experiment: Antiviral activity against Punta Toro virus infected in african green monkey Vero cells assessed as reduction in virus-induced cytopathogenicity after 3 days; type: functional, organism-based; conditions: 72 h
[6] = Cytotoxicity against human HeLa cells assessed as alteration in cell morphology; type: cell-based
Method in brief: (§2)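 Uninfected cell cultures tested in parallel with the CPE-reduction antiviral assay; cells grown to confluency, then serial compound dilutions added and incubated at 37 °C (3 days in the parallel antiviral set-up). Read-out is microscopic examination of morphology; value is the minimum cytotoxic concentration, the lowest causing a microscopically detectable alteration of normal cell morphology.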

Aspergillus niger = experiment: Antimicrobial activity against Aspergillus niger after 7 days by tube dilution method; type: functional; conditions: 168 h; method in brief: as §1
[7] = Cytotoxicity against human HEL cells assessed as alteration in cell morphology; type: cell-based; method in brief: as §2
Escherichia coli = experiment: Antimicrobial activity against Escherichia coli after 24 hrs by tube dilution method; type: functional; method in brief: as §1
[8] = tested on: Mammalian orthoreovirus 1; experiment: Antiviral activity against Reovirus 1 infected in african green monkey Vero cells assessed as reduction in virus-induced cytopathogenicity after 3 days; type: functional, organism-based; conditions: Mammalian orthoreovirus 1, Vero, 72 h
[9] = tested on: Vesicular stomatitis virus; experiment: Antiviral activity against VSV infected in human HEL cells assessed as reduction in virus-induced cytopathogenicity after 3 days; type: functional, organism-based; conditions: 72 h
[10] = tested on: Vesicular stomatitis virus; experiment: Antiviral activity against VSV infected in human HeLa cells assessed as reduction in virus-induced cytopathogenicity after 3 days; type: functional, organism-based; conditions: 72 h
[11] = Cytotoxicity against african green monkey Vero cells assessed as alteration in cell morphology; type: cell-based; conditions: chlorocebus sabaeus; method in brief: as §2
Human respirovirus 3 = experiment: Antiviral activity against Parainfluenza-3 virus infected in african green monkey Vero cells assessed as reduction in virus-induced cytopathogenicity after 3 days; type: functional, organism-based; conditions: Human respirovirus 3, Vero, 72 h

## O=C(c1ccccc1Br)n1ccnc1-c1ccccc1[N+](=O)[O-]
[1]
  EC50: > 100 µg/mL
Sindbis virus
  EC50: > 100 µg/mL
Candida albicans
  MFC: 268 µM (≈ 99.7 µg/mL)
  MIC: 33 µM (≈ 12.3 µg/mL)
Coxsackievirus B4 [2]
  EC50: > 100 µg/mL
Staphylococcus aureus
  MBC: 268 µM (≈ 99.7 µg/mL)
  MIC: 2 µM (≈ 0.744 µg/mL)
Coxsackievirus B4 [3]
  EC50: > 100 µg/mL
Bacillus subtilis
  MBC: 268 µM (≈ 99.7 µg/mL)
  MIC: 2 µM (≈ 0.744 µg/mL)
Human alphaherpesvirus 1 [4]
  EC50: > 100 µg/mL
Human alphaherpesvirus 2
  EC50: > 100 µg/mL
Human alphaherpesvirus 1 [5]
  EC50: > 100 µg/mL
Punta Toro virus
  EC50: > 100 µg/mL
[6]
  MCC: > 100 µg/mL
Aspergillus niger
  MFC: 67 µM (≈ 24.9 µg/mL)
  MIC: 4 µM (≈ 1.49 µg/mL)
[7]
  MCC: > 100 µg/mL
Escherichia coli
  MBC: 268 µM (≈ 99.7 µg/mL)
  MIC: 33 µM (≈ 12.3 µg/mL)
[8]
  EC50: > 100 µg/mL
[9]
  EC50: > 100 µg/mL
[10]
  EC50: > 100 µg/mL
[11]
  MCC: > 100 µg/mL
Human respirovirus 3
  EC50: > 100 µg/mL

## O=C(c1ccccc1Br)n1ccnc1-c1ccc([N+](=O)[O-])cc1
[1]
  EC50: > 100 µg/mL
Sindbis virus
  EC50: > 100 µg/mL
Candida albicans
  MFC: 134 µM (≈ 49.9 µg/mL)
  MIC: 16 µM (≈ 5.95 µg/mL)
Coxsackievirus B4 [2]
  EC50: > 100 µg/mL
Staphylococcus aureus
  MBC: 16 µM (≈ 5.95 µg/mL)
  MIC: 2 µM (≈ 0.744 µg/mL)
Coxsackievirus B4 [3]
  EC50: > 100 µg/mL
Bacillus subtilis
  MBC: 33 µM (≈ 12.3 µg/mL)
  MIC: 4 µM (≈ 1.49 µg/mL)
Human alphaherpesvirus 1 [4]
  EC50: > 100 µg/mL
Human alphaherpesvirus 2
  EC50: > 100 µg/mL
Human alphaherpesvirus 1 [5]
  EC50: > 100 µg/mL
Punta Toro virus
  EC50: > 100 µg/mL
[6]
  MCC: > 100 µg/mL
Aspergillus niger
  MFC: 67 µM (≈ 24.9 µg/mL)
  MIC: 4 µM (≈ 1.49 µg/mL)
[7]
  MCC: > 100 µg/mL
Escherichia coli
  MBC: 33 µM (≈ 12.3 µg/mL)
  MIC: 4 µM (≈ 1.49 µg/mL)
[8]
  EC50: > 100 µg/mL
[9]
  EC50: > 100 µg/mL
[10]
  EC50: > 100 µg/mL
[11]
  MCC: > 100 µg/mL
Human respirovirus 3
  EC50: > 100 µg/mL

## O=C(O)c1ccccc1-c1nccn1C(=O)c1ccc([N+](=O)[O-])cc1
[1]
  EC50: > 100 µg/mL
Sindbis virus
  EC50: > 100 µg/mL
Candida albicans
  MFC: 256 µM (≈ 86.3 µg/mL)
  MIC: 18 µM (≈ 6.07 µg/mL)
Coxsackievirus B4 [2]
  EC50: > 100 µg/mL
Staphylococcus aureus
  MBC: 18 µM (≈ 6.07 µg/mL)
  MIC: 2 µM (≈ 0.675 µg/mL)
Coxsackievirus B4 [3]
  EC50: > 100 µg/mL
Bacillus subtilis
  MBC: 18 µM (≈ 6.07 µg/mL)
  MIC: 2 µM (≈ 0.675 µg/mL)
Human alphaherpesvirus 1 [4]
  EC50: > 100 µg/mL
Human alphaherpesvirus 2
  EC50: > 100 µg/mL
Human alphaherpesvirus 1 [5]
  EC50: > 100 µg/mL
Punta Toro virus
  EC50: > 100 µg/mL
[6]
  MCC: > 100 µg/mL
Aspergillus niger
  MFC: 148 µM (≈ 49.9 µg/mL)
  MIC: 9 µM (≈ 3.04 µg/mL)
[7]
  MCC: > 100 µg/mL
Escherichia coli
  MBC: 18 µM (≈ 6.07 µg/mL)
  MIC: 2 µM (≈ 0.675 µg/mL)
[8]
  EC50: > 100 µg/mL
[9]
  EC50: > 100 µg/mL
[10]
  EC50: > 100 µg/mL
[11]
  MCC: > 100 µg/mL
Human respirovirus 3
  EC50: > 100 µg/mL

## O=C(c1ccc([N+](=O)[O-])cc1)n1ccnc1-c1ccc([N+](=O)[O-])cc1
[1]
  EC50: > 20 µg/mL
Sindbis virus
  EC50: > 100 µg/mL
Candida albicans
  MFC: 147 µM (≈ 49.7 µg/mL)
  MIC: 18 µM (≈ 6.09 µg/mL)
Coxsackievirus B4 [2]
  EC50: > 20 µg/mL
Staphylococcus aureus
  MBC: 295 µM (≈ 99.8 µg/mL)
  MIC: 73 µM (≈ 24.7 µg/mL)
Coxsackievirus B4 [3]
  EC50: > 100 µg/mL
Bacillus subtilis
  MBC: 295 µM (≈ 99.8 µg/mL)
  MIC: 36 µM (≈ 12.2 µg/mL)
Human alphaherpesvirus 1 [4]
  EC50: 59 µg/mL (≈ 174 µM)
Human alphaherpesvirus 2
  EC50: 50 µg/mL (≈ 148 µM)
Human alphaherpesvirus 1 [5]
  EC50: 45 µg/mL (≈ 133 µM)
Punta Toro virus
  EC50: > 100 µg/mL
[6]
  MCC: 100 µg/mL
Aspergillus niger
  MFC: 147 µM (≈ 49.7 µg/mL)
  MIC: 18 µM (≈ 6.09 µg/mL)
[7]
  MCC: > 100 µg/mL
Escherichia coli
  MBC: 295 µM (≈ 99.8 µg/mL)
  MIC: 73 µM (≈ 24.7 µg/mL)
[8]
  EC50: > 100 µg/mL
[9]
  EC50: > 100 µg/mL
[10]
  EC50: > 20 µg/mL
[11]
  MCC: > 100 µg/mL
Human respirovirus 3
  EC50: > 100 µg/mL

## O=C(c1ccc([N+](=O)[O-])cc1)n1ccnc1-c1ccc(Cl)cc1
[1]
  EC50: > 100 µg/mL
Sindbis virus
  EC50: > 100 µg/mL
Candida albicans
  MFC: 152 µM (≈ 49.8 µg/mL)
  MIC: 19 µM (≈ 6.23 µg/mL)
Coxsackievirus B4 [2]
  EC50: 45 µg/mL (≈ 137 µM)
Staphylococcus aureus
  MBC: 152 µM (≈ 49.8 µg/mL)
  MIC: 38 µM (≈ 12.5 µg/mL)
Coxsackievirus B4 [3]
  EC50: > 100 µg/mL
Bacillus subtilis
  MBC: 305 µM (≈ 100 µg/mL)
  MIC: 19 µM (≈ 6.23 µg/mL)
Human alphaherpesvirus 1 [4]
  EC50: > 100 µg/mL
Human alphaherpesvirus 2
  EC50: > 100 µg/mL
Human alphaherpesvirus 1 [5]
  EC50: > 100 µg/mL
Punta Toro virus
  EC50: > 100 µg/mL
[6]
  MCC: > 100 µg/mL
Aspergillus niger
  MFC: 76 µM (≈ 24.9 µg/mL)
  MIC: 4 µM (≈ 1.31 µg/mL)
[7]
  MCC: > 100 µg/mL
Escherichia coli
  MBC: 305 µM (≈ 100 µg/mL)
  MIC: 38 µM (≈ 12.5 µg/mL)
[8]
  EC50: > 100 µg/mL
[9]
  EC50: > 100 µg/mL
[10]
  EC50: > 100 µg/mL
[11]
  MCC: > 100 µg/mL
Human respirovirus 3
  EC50: > 100 µg/mL
